According to ChEMBL document CHEMBL1127047, “10,5-(Iminomethano)-10,11-dihydro-5H-dibenzo[a,d]cycloheptene and derivatives. Potent PCP receptor ligands” (J Med Chem, 1993):
Values joined by “and” are separate entries in the source; they are usually repeats but may differ in a detail not shown here. Equal entries are not always repeated.

Columns and labels:
Glutamate NMDA receptor = experiment: Inhibition of [3H]MK-801 binding to the PCP receptor site in guinea pig brain homogenate; assay type: tissue-based
[1] = In vitro neuroprotection against glutamate-induced toxicity at 5 uM using rat hippocampal cell cultures at 3 uM of glutamate; assay type: functional, Hippocampus
How it was run: (§1)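 Dissociated hippocampal cultures from 1–3 day postnatal Sprague–Dawley rats, papain-dissociated and treated with 5 μM cytosine arabinoside. Blind, coded test. In HEPES-buffered salt solution (pH 7.4, 32–34 °C), cultures got a 5 min preincubation with 1 μM glycine plus compound, then 5 min with glycine, compound and glutamate. Next day, 0.4% Trypan Blue; surviving cells in the grid were counted by phase contrast and expressed as % of highest count.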

[2] = In vitro neuroprotection against glutamate-induced toxicity at 5 uM using rat hippocampal cell cultures at 30 uM of glutamate; assay type: functional, Hippocampus; how it was run: as §1
[3] = In vitro neuroprotection against glutamate-induced toxicity at 5 uM using rat hippocampal cell cultures at 300 uM of glutamate; assay type: functional, Hippocampus; how it was run: as §1
[4] = In vitro neuroprotection against glutamate-induced toxicity at 5 uM using rat hippocampal cell cultures at 0 uM of glutamate; assay type: functional, Hippocampus; how it was run: as §1
[5] = In vitro neuroprotection against glutamate-induced toxicity at 5 uM using rat hippocampal cell cultures at 10 uM of glutamate; assay type: functional, Hippocampus; how it was run: as §1
[6] = In vitro neuroprotection against glutamate-induced toxicity at 5 uM using rat hippocampal cell cultures at 100 uM of glutamate; assay type: functional, Hippocampus; how it was run: as §1
[7] = In vitro neuroprotection against glutamate-induced toxicity at 5 uM using rat hippocampal cell cultures at 1000 uM of glutamate; assay type: functional, Hippocampus; how it was run: as §1
[8] = In vitro neuroprotection against glutamate-induced toxicity at 10 uM using rat hippocampal cell cultures at 3 uM of glutamate; assay type: functional, Hippocampus; how it was run: as §1
[9] = In vitro neuroprotection against glutamate-induced toxicity at 10 uM using rat hippocampal cell cultures at 30 uM of glutamate; assay type: functional, Hippocampus; how it was run: as §1
[10] = In vitro neuroprotection against glutamate-induced toxicity at 10 uM using rat hippocampal cell cultures at 300 uM of glutamate; assay type: functional, Hippocampus; how it was run: as §1
[11] = In vitro neuroprotection against glutamate-induced toxicity at 10 uM using rat hippocampal cell cultures at 0 uM of glutamate; assay type: functional, Hippocampus; how it was run: as §1
[12] = In vitro neuroprotection against glutamate-induced toxicity at 10 uM using rat hippocampal cell cultures at 10 uM of glutamate; assay type: functional, Hippocampus; how it was run: as §1
[13] = In vitro neuroprotection against glutamate-induced toxicity at 10 uM using rat hippocampal cell cultures at 100 uM of glutamate; assay type: functional, Hippocampus; how it was run: as §1
[14] = In vitro neuroprotection against glutamate-induced toxicity at 10 uM using rat hippocampal cell cultures at 1000 uM of glutamate; assay type: functional, Hippocampus; how it was run: as §1

COc1ccc2c(c1)C1CN(C)C2Cc2ccc(Br)cc21 (stereo not given)
IC50 (Glutamate NMDA receptor): 0.643 µM

CC12CNC(Cc3ccccc31)c1ccccc12 (stereo not given)
IC50 (Glutamate NMDA receptor): 0.119 µM

Nc1ccc2c(c1)C1CNC(C2)c2ccccc21 (stereo not given)
IC50 (Glutamate NMDA receptor): 0.486 µM

Cc1ccc2c(c1)C1CNC(C2)c2ccccc21 (stereo not given)
IC50 (Glutamate NMDA receptor): 0.108 µM

c1ccc(CN2CC3c4ccccc4CC2c2ccccc23)nc1 (stereo not given)
IC50 (Glutamate NMDA receptor): > 10 µM

O=[N+]([O-])c1ccc2c(c1)C1CNC(C2)c2ccccc21 (stereo not given)
IC50 (Glutamate NMDA receptor): 4.3 µM

COc1ccc2c(c1)C1CNC2Cc2ccc(Cl)cc21 (stereo not given)
IC50 (Glutamate NMDA receptor): 0.113 µM

CC(=O)N1CC2c3cc([N+](=O)[O-])ccc3CC1c1ccccc12 (stereo not given)
IC50 (Glutamate NMDA receptor): > 10 µM

COc1ccc2c(c1)C1CNC(C2)c2ccccc21 (stereo not given)
IC50 (Glutamate NMDA receptor): 0.168 µM

Brc1ccc2c(c1)C1CNC(C2)c2ccccc21 (stereo not given)
IC50 (Glutamate NMDA receptor): 0.0517 µM

CN1CC2c3cc(Br)ccc3CC1c1ccccc12 (stereo not given)
IC50 (Glutamate NMDA receptor): 1.04 µM

COc1ccc2c(c1)C1CNC2Cc2ccc(Br)cc21 (stereo not given)
IC50 (Glutamate NMDA receptor): 0.114 µM

Ic1ccc2c(c1)C1CNC(C2)c2ccccc21 (stereo not given)
IC50 (Glutamate NMDA receptor): 0.16 µM

[N-]=[N+]=Nc1ccc2c(c1)C1CNC(C2)c2ccccc21 (stereo not given)
IC50 (Glutamate NMDA receptor): 0.5 µM

CN(C)CCCN1CC2c3ccccc3CC1c1ccccc12 (stereo not given)
IC50 (Glutamate NMDA receptor): 12 µM

Clc1ccc2c(c1)C1CNC2Cc2ccccc21 (stereo not given)
IC50 (Glutamate NMDA receptor): 0.69 µM

CC(C)N1CC2c3ccccc3CC1c1ccccc12 (stereo not given)
IC50 (Glutamate NMDA receptor): 1.88 µM

c1ccc(-c2ccc3c(c2)C2CNC(C3)c3ccccc32)cc1 (stereo not given)
IC50 (Glutamate NMDA receptor): 0.421 µM

COc1ccc2c(c1)C1CNC2Cc2ccccc21 (stereo not given)
IC50 (Glutamate NMDA receptor): 0.332 µM

Fc1ccc2c(c1)C1CNC(C2)c2ccc(F)cc21 (stereo not given)
IC50 (Glutamate NMDA receptor): 0.0512 µM

CC(=O)N1CC2c3ccccc3CC1c1ccccc12 (stereo not given)
IC50 (Glutamate NMDA receptor): > 10 µM

c1ccc2c(c1)CC1NCC2c2ccccc21 (racemic)
Neuroprotection [1]: 85.3%
Neuroprotection [2]: 71.5%
Neuroprotection [3]: 39.9%
Neuroprotection [4]: 99.1%
Neuroprotection [5]: 76.6%
Neuroprotection [6]: 61.3%
Neuroprotection [7]: 25.5%

c1ccc2c(c1)CC1NCC2c2ccccc21 (single isomer, unassigned; (+))
Neuroprotection [1]: 68.8%
Neuroprotection [2]: 73.3%
Neuroprotection [3]: 57.2%
Neuroprotection [4]: 93.6%
Neuroprotection [5]: 76.3%
Neuroprotection [6]: 73.9%
Neuroprotection [7]: 40.5%
IC50 (Glutamate NMDA receptor): 0.0376 µM and 0.0042 µM

Fc1ccc2c(c1)C1CNC(C2)c2ccccc21 (single isomer, unassigned; (+))
IC50 (Glutamate NMDA receptor): 0.0155 µM

CN1CC2c3ccccc3CC1c1ccccc12 (single isomer, unassigned; (+))
Neuroprotection [1]: 74.7%
Neuroprotection [2]: 62.7%
Neuroprotection [3]: 58.7%
Neuroprotection [8]: 93.6%
Neuroprotection [9]: 92.1%
Neuroprotection [10]: 56.6%
Neuroprotection [4]: 91%
Neuroprotection [5]: 65%
Neuroprotection [6]: 59.9%
Neuroprotection [7]: 23.3%
Neuroprotection [11]: 97.8%
Neuroprotection [12]: 90%
Neuroprotection [13]: 84%
Neuroprotection [14]: 53.3%
IC50 (Glutamate NMDA receptor): 0.826 µM

Fc1ccc2c(c1)C1CNC(C2)c2ccccc21 (single isomer, unassigned; (-))
IC50 (Glutamate NMDA receptor): 0.531 µM

c1ccc2c(c1)CC1NCC2c2ccccc21 (stereo in doubt; 3)
IC50 (Glutamate NMDA receptor): 0.0594 µM

Clc1ccc2c(c1)C1CNC(C2)c2ccccc21 (stereo in doubt; 13c)
IC50 (Glutamate NMDA receptor): 0.0713 µM

Fc1ccc2c(c1)C1CNC(C2)c2ccccc21 (stereo in doubt; 13e)
IC50 (Glutamate NMDA receptor): 0.0294 µM

Clc1ccc2c(c1)C1CNC(C2)c2ccccc21 (stereo in doubt; (+)-13c)
IC50 (Glutamate NMDA receptor): 0.0321 µM

Clc1ccc2c(c1)C1CNC(C2)c2ccccc21 (stereo in doubt; (-)-13c)
IC50 (Glutamate NMDA receptor): 0.931 µM

C[C@]12N[C@H](Cc3ccccc31)c1ccccc12 [DIZOCILPINE]
Neuroprotection [1]: 98.3%
Neuroprotection [2]: 95.5%
Neuroprotection [3]: 90.3%
Neuroprotection [4]: 97.5%
Neuroprotection [5]: 94.7%
Neuroprotection [6]: 93.9%
Neuroprotection [7]: 88.4%
